Converted amounts (≈) assume the structure as drawn.
Key:
Type in all cases: functional
Aspergillus fumigatus = test: Antifungal activity against Aspergillus fumigatus ATCC 26934
Method in brief: (§1)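 Broth microdilution per CLSI M38-A2 in RPMI-1640 with MOPS at pH 7.0. Inoculum 1-5 × 10^3 CFU/mL, with twofold compound dilutions spanning 250-0.24 µg/ml (final DMSO <1%). Plates incubated at 35 °C, moist and dark, and read when the control fungus had grown. MIC is total growth inhibition. MFC comes from subculturing clear wells in duplicate onto SDA.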

Aspergillus flavus = test: Antifungal activity against Aspergillus flavus ATCC 9170; method in brief: as §1
Aspergillus niger = test: Antifungal activity against Aspergillus niger ATCC 9029; method in brief: as §1
Candida tropicalis = test: Antifungal activity against Candida tropicalis C 131 2000
Method in brief: (§2)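 CLSI M27-A3 broth microdilution in RPMI-1640 buffered to pH 7.0 with MOPS. Inoculum 1-5 × 10^3 CFU/mL. Compound twofold dilutions from 250 to 0.24 µg/ml, final DMSO <1%. Incubated at 35 °C in a moist, dark chamber and read at 48 h. MIC is the lowest concentration giving total growth inhibition. For MFC, 5 µL from clear wells was plated in duplicate on SDA; MFC is the lowest concentration with no growth.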

Cryptococcus neoformans = test: Antifungal activity against Cryptococcus neoformans ATCC 32264; method in brief: as §2
Saccharomyces cerevisiae = test: Antifungal activity against Saccharomyces cerevisiae ATCC 9763; method in brief: as §2
Trichophyton rubrum = test: Antifungal activity against Trichophyton rubrum C 113 2000
Method in brief: (§3)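 Dermatophytes tested by CLSI M38-A2 microdilution in MOPS-buffered RPMI-1640 at pH 7.0. Inoculum 1-5 × 10^3 CFU/mL; compounds 250 to 0.24 µg/ml in twofold steps, final DMSO <1%. Incubated at 28 °C in a moist, dark chamber and read according to control growth. MIC is the lowest concentration with complete inhibition. MFC is the lowest concentration with no growth after duplicate subculture on SDA.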

Nannizzia gypsea = test: Antifungal activity against Microsporum gypseum C 115 2000; method in brief: as §3
Candida albicans = test: Antifungal activity against Candida albicans ATCC 10213; method in brief: as §2
[1] = tested on: Trichophyton mentagrophytes; test: Antifungal activity against Trichophyton mentagrophytes ATCC 9972; method in brief: as §3

SMILES	MIC (Aspergillus fumigatus) [µg/mL]	MIC (Aspergillus flavus) [µg/mL]	MIC (Aspergillus niger) [µg/mL]	MIC (Candida tropicalis) [µg/mL]	MIC (Cryptococcus neoformans) [µg/mL]	MIC (Saccharomyces cerevisiae) [µg/mL]	MIC (Trichophyton rubrum) [µg/mL]	MIC (Nannizzia gypsea) [µg/mL]	MIC (Candida albicans) [µg/mL]	MIC [1] [µg/mL]	MFC (Aspergillus fumigatus) [µg/mL]	MFC (Aspergillus flavus) [µg/mL]	MFC (Aspergillus niger) [µg/mL]	MFC (Candida tropicalis) [µg/mL]	MFC (Cryptococcus neoformans) [µg/mL]	MFC (Saccharomyces cerevisiae) [µg/mL]	MFC (Trichophyton rubrum) [µg/mL]	MFC (Nannizzia gypsea) [µg/mL]	MFC (Candida albicans) [µg/mL]	MFC [1] [µg/mL]
CC1=CC(=O)N(CCCCc2ccccc2)C1O (stereo not given)	> 250	> 250	> 250	> 250	> 250	> 250	> 250	> 250	> 250	> 250	> 250	> 250	> 250	> 250	> 250	> 250	> 250	> 250	> 250	> 250
CC1=CC(O)N(CCc2ccccc2)C1=O (stereo not given)	> 250	> 250	> 250	> 250	> 250	> 250	> 250	> 250	> 250	> 250	> 250	> 250	> 250	> 250	> 250	> 250	> 250	> 250	> 250	> 250
CC1=CC(O)N(CCCc2ccccc2)C1=O (stereo not given)	> 250	> 250	> 250	> 250	> 250	> 250	> 250	> 250	> 250	> 250	> 250	> 250	> 250	> 250	> 250	> 250	> 250	> 250	> 250	> 250
C[C@@H]1[C@H](O)[C@@H](C)/C=C/C=C/C=C/C=C/C=C/C=C/C=C/[C@H](O[C@@H]2O[C@H](C)[C@@H](O)[C@H](N)[C@@H]2O)C[C@@H]2O[C@](O)(C[C@@H](O)C[C@@H](O)[C@H](O)CC[C@@H](O)C[C@@H](O)CC(=O)O[C@H]1C)C[C@H](O)[C@H]2C(=O)O [AMPHOTERICIN B]	0.48 (≈ 0.519 µM)	0.48 (≈ 0.519 µM)	0.48 (≈ 0.519 µM)	0.48 (≈ 0.519 µM)	0.24 (≈ 0.26 µM)	0.48 (≈ 0.519 µM)	0.06 (≈ 0.0649 µM)	0.12 (≈ 0.13 µM)	0.97 (≈ 1.05 µM)	0.06 (≈ 0.0649 µM)	0.97 (≈ 1.05 µM)	1.95 (≈ 2.11 µM)	3.9 (≈ 4.22 µM)	0.97 (≈ 1.05 µM)	0.97 (≈ 1.05 µM)	1.95 (≈ 2.11 µM)	0.24 (≈ 0.26 µM)	0.48 (≈ 0.519 µM)	1.95 (≈ 2.11 µM)	0.24 (≈ 0.26 µM)

More lines, main results first:

MIC (Aspergillus fumigatus) [µg/mL]	MIC (Aspergillus flavus) [µg/mL]	MIC (Aspergillus niger) [µg/mL]	MIC (Candida tropicalis) [µg/mL]	MIC (Cryptococcus neoformans) [µg/mL]	MIC (Saccharomyces cerevisiae) [µg/mL]	MIC (Trichophyton rubrum) [µg/mL]	MIC (Nannizzia gypsea) [µg/mL]	MIC (Candida albicans) [µg/mL]	MIC [1] [µg/mL]	SMILES	MFC (Aspergillus fumigatus) [µg/mL]	MFC (Aspergillus flavus) [µg/mL]	MFC (Aspergillus niger) [µg/mL]	MFC (Candida tropicalis) [µg/mL]	MFC (Cryptococcus neoformans) [µg/mL]	MFC (Saccharomyces cerevisiae) [µg/mL]	MFC (Trichophyton rubrum) [µg/mL]	MFC (Nannizzia gypsea) [µg/mL]	MFC (Candida albicans) [µg/mL]	MFC [1] [µg/mL]
> 250	> 250	> 250	> 250	> 250	> 250	> 250	> 250	> 250	> 250	CC1=CC(O)N(c2ccccc2)C1=O (stereo not given)	> 250	> 250	> 250	> 250	> 250	> 250	> 250	> 250	> 250	> 250
> 250	> 250	> 250	> 250	> 250	> 250	> 250	> 250	> 250	> 250	CC1=CC(O)N(Cc2ccccc2)C1=O (stereo not given)	> 250	> 250	> 250	> 250	> 250	> 250	> 250	> 250	> 250	> 250
> 250	> 250	> 250	> 250	> 250	> 250	> 250	> 250	> 250	> 250	CC1=CC(O)N(CCCCc2ccccc2)C1=O (stereo not given)	> 250	> 250	> 250	> 250	> 250	> 250	> 250	> 250	> 250	> 250
